KLK7 zymogen act = proKLK7 (human) activation, primary screen. P49862. activation, % at 7 µM. purified proKLK7, EDANS-DABCYL substrate fluorescence; 100% is mature enzyme control, 0% vehicle. hit rate 0.9% among 370,000;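 active means activation above the mean of all tested compounds plus 3 SD, computed per campaign excluding outliers beyond control limits, cut at about 13% in these data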
NR2E3 ag-1 = activates human photoreceptor nuclear receptor NR2E3 | Q9Y5X4 | GST-NR2E3/biotin-RetCOR TR-FRET, 1536-well | AID 2300 | hit rate 0.12% among 320,000 | inhibition of corepressor binding, % at 4.78 µM;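 active means percent inhibition above the cutoff of mean plus 3 SD of all tested compounds, set per screening campaign, cut at about 20% in these data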;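 further: 0% = DMSO wells and 100% = biotin wells as full block of FRET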
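System: GST-tagged NR2E3 plus biotinylated RetCOR corepressor; Amount: 1.35 nM GST-tagged NR2E3 final; Dosing: single nominal compound dose of 4.8 µM; Schedule: 5 h incubation at 4 °C; Technique: TR-FRET with europium anti-GST and streptavidin-D2, 340 nm excitation; Controls: biotin wells as high control, 0.6% DMSO wells as low control.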
ADAM10 inh = inhibits human ADAM10; recombinant ADAM10, EDANS/DABCYL FRET peptide cleavage, 3 h; inhibition, % at 7 µM; hit rate 0.62% among 370,000;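 active means inhibition above a per-campaign cutoff equal to the mean of compounds falling between control-based bounds plus 3 SD, cut at about 20% in these data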;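 further: 0% = DMSO wells while the 100% control is not disclosed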
JMJD2C inh = inhibitors of human GASC-1 (JMJD2C) demethylase | GST-JMJD2C(1-420) H3K9me3 demethylation, DELFIA europium | inhibition, % at 2.35 µM | AID 2099 | Q9H3R0 | hit rate 0.069% among 330,000;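 active means more than half of a compound's replicate wells show inhibition beyond 50%, single wells judged on their own value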;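 further: signal counts dimethyl H3K9 product captured on neutravidin plate; 0% = median of DMSO wells and 100% = 0.3 times that DMSO median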
Target sequence (Q9H3R0 1-420 limits assumed): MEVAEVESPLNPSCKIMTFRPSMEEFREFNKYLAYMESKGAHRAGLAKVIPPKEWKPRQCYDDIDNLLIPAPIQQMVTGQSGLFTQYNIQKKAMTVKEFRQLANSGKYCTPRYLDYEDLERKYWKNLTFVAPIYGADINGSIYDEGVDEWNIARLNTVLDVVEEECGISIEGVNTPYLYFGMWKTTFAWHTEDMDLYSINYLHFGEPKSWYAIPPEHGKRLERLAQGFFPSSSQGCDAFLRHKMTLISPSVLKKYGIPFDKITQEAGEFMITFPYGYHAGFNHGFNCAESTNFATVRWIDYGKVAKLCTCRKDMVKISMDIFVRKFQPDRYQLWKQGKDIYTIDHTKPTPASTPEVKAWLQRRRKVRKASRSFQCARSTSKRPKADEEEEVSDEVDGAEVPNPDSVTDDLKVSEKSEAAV
NR2E3 ag-2 = agonists of human NR2E3 nuclear receptor. Q9Y5X4. CHO-S Gal4-NCOR/VP16-NR2E3 two-hybrid, luciferase. inhibition of corepressor binding, % at 3.98 µM. hit rate 0.35% among 360,000. AID 602229;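 active means inhibition above the mean of all tested compounds plus 3 SD, cut at about 70% in these data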;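 further: 0% = DMSO with NR2E3 transfected cells and 100% = cells lacking NR2E3 construct; higher means lower luciferase signal from less NR2E3 corepressor binding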
ADAM17 inh = inhibits human ADAM17; inhibition, % at 6.95 µM; recombinant ADAM17, EDANS/DABCYL FRET peptide cleavage; hit rate 0.83% among 370,000; AID 720648; P78536;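 active means inhibition above the mean of compounds lying between control limits plus 3 SD, set per campaign, cut at about 8.5% in these data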;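 further: 0% = DMSO-only wells as the low control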
KLK7 act conf = confirmation of human kallikrein-7 zymogen activators; shares compounds with KLK7 zymogen act; purified proKLK7, EDANS-DABCYL substrate fluorescence; scaled: vehicle 0, mature enzyme 100; activation, % at 7 µM; hit rate 68% among 3,200; AID 686949;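 active means activation, as change over the incubation, above the mean of all tested compounds plus 3 SD, cut at about 13% in these data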
EDANS interfere = counter-screen for kallikrein-7 activators: EDANS-DABCYL optical interference. shares compounds with KLK7 zymogen act. EDANS-DABCYL substrate fluorescence interference, no enzyme, 4 h; solvent 0%, active enzyme control 100%. activation, % at 7 µM. hit rate 80% among 3,200;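 active means activation above the all-compound mean plus 3 SD, ignoring values outside control-based bounds, cut at about 4.8% in these data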;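 further: value is the 4 h activation minus the activation read at time zero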
K7 EDANS ctr = counter-screen for kallikrein-7 activators: EDANS-DABCYL interference, dose response; hit rate 20% among 250; EC50, µM; EDANS-DABCYL peptide fluorescence interference, no enzyme; AID 720493; shares compounds with KLK7 zymogen act;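 active means compounds that raise the fluorescence signal in this interference counterscreen, with EC50 at or below 10 µM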;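 further: intact quenched peptide substrate alone read at 355 nm excitation and 520 nm emission; signal is fluorescence gain from T0 to T4 after four hours at room temperature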
* = called active by the depositor; i = inactive; / = no result given. Shown are actives, neighbours in structure and some others; about 2.5% of the full set was active somewhere.

SMILES | KLK7 zymogen act | NR2E3 ag-1 | ADAM10 inh | JMJD2C inh | NR2E3 ag-2 | ADAM17 inh | KLK7 act conf | EDANS interfere | others
C=CCNC(=O)CN(C(=O)Cc1ccc(Cl)cc1)c1cccc(Br)c1 | 0 | / | 8 | / | / | 4 | / | /
Cc1ccc(-c2cc(C(=O)NCCCn3ccnc3)c3ccccc3n2)s1 | 35* | -1 | i | 3 | 20 | i | 75* | 76*
CCOc1nc2ccccc2cc1/C=C/C(=O)O | 3 | -4 | -77 | 15 | 9 | -30 | / | /
COc1ccc(NC(=O)N(C)C[C@@H]2OCc3cnnn3CCCC(=O)N([C@@H](C)CO)C[C@H]2C)cc1 | 1 | / | -11 | / | -47 | 0 | / | /
O=C(c1ccc(Cl)c(Cl)c1)N1CCC(O)(CN2CCOCC2)CC1 | 0 | 2 | 3 | -9 | -18 | 2 | / | /
COc1cc2c(cc1OC)CN(Cc1cc(=O)n3cc(C)ccc3n1)CC2 | 33* | 0 | i | -5 | -27 | -246 | 29* | 33*
Cc1ccc2c(c1)c1c(n2CC(O)Cn2ccnc2C)C(=O)CCC1 (stereo unspecified) | 17* | 3 | -234 | / | -12 | -74 | 9 | 15*
CC(=O)c1c(C)[nH]c(C(=O)OCC(=O)c2ccc3c(c2)NC(=O)CO3)c1C | 0 | / | -11 | 2 | 13 | 3 | / | /
CCN1C(=O)c2cccc3c(S(=O)(=O)N4CCNCC4)ccc1c23 | 171* | / | i | -2 | 4 | -206 | 57* | 68*
CN(C(=O)C1CCCO1)c1nnc(-c2ccncc2)s1 (stereo unspecified) | 130* | 1 | i | -24 | -4 | -173 | 167* | 167*
CC(C)Cc1ccc(C(C)C(N)=Nc2ccc(O)cc2)cc1 (stereo unspecified) | -1 | -3 | 7 | 7 | 4 | -6 | / | /
Cc1cc(C)n2cc(CSCc3ccccc3)nc2n1 | 14* | 3 | i | 2 | -4 | -357 | 25* | 21* | K7 EDANS ctr=>70
CCc1cc2c3c(c(=O)oc2cc1O)CCCC3 | 54* | -2 | i | -9 | -11 | i | 62* | 66*
CCOC(=O)CC(=O)c1sc2c(c1N)c(=O)[nH]c(=O)n2-c1ccc(OC)cc1 | 1 | 3 | -2 | 6 | -20 | -1 | / | /
CN(CCOc1ccccc1)C(=O)C1CCN(C(=O)c2ccc(F)cc2)CC1 | 0 | 3 | -10 | 24 | -23 | 4 | / | /
COc1ccc(NC(=O)c2cc(-c3ccco3)on2)cc1OC | 55* | 2 | 0 | -3 | -4 | -3 | 20* | 4.8* | K7 EDANS ctr=i
COc1cccc(OCC(O)CNC2CCCC2)c1 (stereo unspecified) | 0 | -1 | -4 | -10 | -13 | 0 | / | /
O=C(NCc1ccco1)c1cc(-c2ccccc2)nn1CC1CC(c2cccnc2)=NO1 (stereo unspecified) | 0 | -3 | 2 | -5 | -42 | -2 | / | /
Nc1cc(=O)[nH]c(SCC(=O)Nc2cc(S(=O)(=O)N3CCCCCC3)ccc2Cl)n1 | -1 | / | -13 | 2 | -7 | -3 | / | /
CC(=O)OCC(=O)Nc1ccc(SC(F)F)cc1 | 0 | 2 | -4 | -13 | 8 | -1 | / | /
CC(=O)Nc1ccc(NC(=O)/C=C/c2ccc3c(c2)OCO3)cc1 | 19* | 3 | 2 | -2 | -29 | 0 | 10 | 22*
CCCc1cc(NCC2CCCO2)n2c(nc3ccccc32)c1C#N (stereo unspecified) | 17* | -1 | i | 2 | -18 | i | -54 | -54
CN1C(=O)c2ccccc2N(C)C1c1ccc(F)cc1 (stereo unspecified) | 19* | / | i | -6 | -29 | -437 | 27* | 14* | K7 EDANS ctr=>69
COc1cc2cc(Oc3ccc4ccc(=O)oc4c3)c(=O)oc2cc1OC1OC(COC(=O)CC(C)(O)CC(=O)O)C(O)C(O)C1O (stereo unspecified) | 21* | -1 | i | i | -20 | -156 | 34* | 31*

Screening results deposited in PubChem by several laboratories.
